Experimental data as given in ChEMBL document CHEMBL6083205, “A comprehensive apoptotic assessment of niloticin in cervical cancer cells: a tirucallane-type triterpenoid from Aphanamixis polystachya (Wall.) Parker” (RSC Med Chem, 2024).

System: HeLa
Test: Antiproliferative activity against human HeLa cells assessed as inhibition of cell growth incubated for 24 hrs by MTT assay
Format: functional, cell-based
In short: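 Cells kept in DMEM with 10% FBS and 1% antibiotic-antimycotic at 37 °C and 5% CO2. Seeded at 8 × 10^3 cells per 100 μL and left 24 h, then exposed 24 h to 5, 10, 20, 50 or 100 μM. MTT at 0.5 mg/mL in HBSS was added for 2–4 h at 37 °C in the dark. Formazan was dissolved in DMSO, A570 was read, and IC50 was derived.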

C[C@@H](C[C@@H](O)[C@@H](O)C(C)(C)O)[C@@H]1CC[C@]2(C)C3=CC[C@H]4C(C)(C)C(=O)CC[C@]4(C)[C@H]3CC[C@@]12C
IC50: 51.9 µM
